According to paper PMC2886848 (Science (New York, N.Y.), 2009):
“Also recorded” adds a separate entry of the source. One block for each molecule: values may come before it.

Key:
[1] = target: T1, procaspase-3 (Homo sapiens, UniProt P42574); assay: procaspase-3 autoproteolytic activation, fluorogenic Ac-DEVD-AFC activity assay; format: biochemical
T1 sequence (P42574 1-277): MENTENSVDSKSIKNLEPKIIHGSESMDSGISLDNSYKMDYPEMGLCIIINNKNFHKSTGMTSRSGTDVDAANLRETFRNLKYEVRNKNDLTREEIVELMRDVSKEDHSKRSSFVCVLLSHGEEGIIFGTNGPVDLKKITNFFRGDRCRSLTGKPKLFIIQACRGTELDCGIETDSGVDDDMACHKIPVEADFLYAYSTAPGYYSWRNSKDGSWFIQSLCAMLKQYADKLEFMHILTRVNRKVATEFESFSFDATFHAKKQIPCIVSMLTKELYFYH

[2] = target: T2, procaspase-6 (Homo sapiens, UniProt P55212); assay: procaspase-6 activation, fluorogenic Ac-VEID-AFC activity assay; format: biochemical
T2 sequence (P55212 1-293): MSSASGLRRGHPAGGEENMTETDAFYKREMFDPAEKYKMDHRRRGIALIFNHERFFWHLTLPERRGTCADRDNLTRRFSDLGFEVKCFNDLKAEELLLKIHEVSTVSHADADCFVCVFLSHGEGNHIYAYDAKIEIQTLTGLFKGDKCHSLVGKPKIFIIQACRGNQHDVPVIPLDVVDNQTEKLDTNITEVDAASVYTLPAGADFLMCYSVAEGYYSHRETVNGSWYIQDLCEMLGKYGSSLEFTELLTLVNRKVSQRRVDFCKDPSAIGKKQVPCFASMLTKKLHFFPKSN

[3] = test system: procaspase-7; assay: procaspase-7 activation, fluorogenic Ac-DEVD-AFC activity assay; format: biochemical; settings: procaspase-7 100 nM; 1 nM granzyme B, 25 μM 1541 or 100 μM PAC-1
How it was run: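 Procaspase-7 (100 nM) was incubated at 37 °C with 1 nM granzyme B, DMSO, 100 μM reference procaspase activator or 25 μM test compound. Activity was sampled every 20 minutes by adding fluorogenic substrate Ac-DEVD-AFC.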

[4] = target: T1, procaspase-3; settings: caused through chelation of inhibitory zinc ion in some assay buffers; cited from earlier work
[5] = test system: BT549 cells; assay: time course of cell viability in BT549 cells; format: cell-based; settings: 25 μM 1541, 1541C, 1541D; 1 μM STS; 100 μM etoposide; 1541 and STS after 4 hours
How it was run: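 p53-deficient BT549 breast cancer cells (2,000) were exposed to 25 μM test compound or either of two analogs, 1 μM staurosporine, 100 μM etoposide or DMSO (final 0.5%). Cell viability was assayed at 2, 4, 6, 8, 12 and 24 h.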

[6] = test system: BT549 cells; assay: time course of DEVDase activity in BT549 cells; format: cell-based; settings: 25 μM 1541, 1 μM STS
How it was run: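 p53-deficient BT549 breast cancer cells (2,000) were treated with 25 μM test compound or analogs, 1 μM staurosporine, 100 μM etoposide or DMSO (final 0.5%). Executioner caspase (DEVDase) activity was measured at 2, 4, 6, 8, 12 and 24 h.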

[7] = test system: BT549 cells; assay: cytochrome C release in cytoplasmic extracts of BT549 cells; format: cell-based; settings: 25 μM 1541, 1 μM STS, harvested every 3 hours
[8] = test system: wild type (A3) Jurkat cells; assay: cell viability of wild type; format: cell-based, human; settings: 25 μM 1541, 1 μM STS, 100 ng/ml FasL
How it was run: (§1)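 Wild-type (A3) and caspase-8-deficient (I9.2) human Jurkat cells (100,000 cells) were exposed to 25 μM test compound, 1 μM staurosporine or 100 ng/ml FasL. Cell viability was assayed every 2 hours.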

[9] = test system: caspase-8 deficient Jurkat cells (I9.2); assay: cell viability of caspase-8 deficient; format: cell-based, human; settings: 25 μM 1541, 1 μM STS, 100 ng/ml FasL
How it was run: as §1

[10] = test system: wild type murine embryonic fibroblasts (MEF); assay: histone ELISA apoptosis assay in wild type MEFs; format: cell-based; settings: 1 μM STS, 25 μM 1541, 12 hours
How it was run: (§2)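 Wild-type and Bak−/−/Bax−/− double-knockout murine embryonic fibroblasts (5,000 cells) were treated at 37 °C with 1 μM staurosporine, 25 μM test compound or DMSO (final 0.5%). Apoptosis was measured after 12 h by histone sandwich ELISA on lysates, which detects histone solubilisation from DNA fragmentation.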

[11] = test system: Bak−/−/Bax−/− double knockout (DKO MEFs); assay: histone ELISA apoptosis assay in Bak−/−/Bax−/− DKO MEFs; format: cell-based, murine; settings: 1 μM STS, 25 μM 1541, 12 hours
How it was run: as §2

[12] = test system: BT549 cells; assay: protection against 1541-induced apoptosis with caspase inhibitors in BT549 cells; format: cell-based; settings: preincubation with inhibitor 0.78 to 100 μM, then 25 μM 1541, 24 hours
How it was run: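 BT549 cells (2,500) were preincubated overnight with Biotin-DEVD-FMK (caspase-3/-7 inhibitor) or Biotin-VAD-FMK (pan-caspase inhibitor) at 0.78 to 100 μM. Cells were then switched to fresh medium containing 25 μM test compound plus the same inhibitor concentration. Viability was assayed after 24 h at 37 °C.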

[13] = test system: C163A procaspase-3; assay: cleavage of inactive C163A procaspase-3 by granzyme B; format: biochemical; settings: C163A 250 nM, granzyme B 0.5 nM, alone or with 1541 25 μM
[14] = test system: procaspase-3 mutants (S198A, T199A and S205A); assay: activation of procaspase-3 alanine mutants; format: biochemical; settings: 5 hours, 25 μM 1541 or 1 nM granzyme B, 37 °C
How it was run: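 Wild-type procaspase-3 and active-site alanine mutants (S198A, T199A, S205A), chosen by alanine scanning near the active site, were incubated 5 h at 37 °C with 25 μM test compound, 1 nM granzyme B or DMSO. Activation was sampled by kinetic assays started with fluorogenic substrate Ac-DEVD-AFC.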

[15] = target: T2, procaspase-6; settings: cited from earlier work

Molecule: C=CCc1cccc(/C=N/NC(=O)CN2CCN(Cc3ccccc3)CC2)c1O [PAC-1]
activation of procaspase-3 (in words) [1]: no detectable increase in activity or self-proteolysis
activation of procaspase-6 (in words) [2]: no detectable increase in activity or self-proteolysis
activation of procaspase-7 (in words) [3]: no detectable increase in activity or self-proteolysis
activation of procaspase-3 seen for PAC-1 [4]: ~ 2 fold

Molecule: CN[C@@H]1C[C@H]2O[C@@](C)([C@@H]1OC)n1c3ccccc3c3c4c(c5c6ccccc6n2c5c31)C(=O)NC4 [STS, staurosporine]
induction of apoptosis / cell death in BT549 (in words) [5]: near complete apoptosis
DEVDase activity in BT549 (in words) [6]: significantly higher
time of peak DEVDase activity [6]: 8 h
mitochondrial cytochrome C release (in words) [7]: much greater and more rapid mitochondrial cytochrome C release
apoptosis in wild type Jurkat cells (in words) [8]: comparable to 1541
apoptosis in caspase-8 deficient Jurkat cells (in words) [9]: somewhat slower
apoptosis in wild type MEFs (in words) [10]: susceptible
apoptosis in DKO MEFs (in words) [11]: completely resistant

Molecule: COc1cc([C@@H]2c3cc4c(cc3[C@@H](O[C@@H]3O[C@@H]5CO[C@@H](C)O[C@H]5[C@H](O)[C@H]3O)[C@H]3COC(=O)[C@H]23)OCO4)cc(OC)c1O [etoposide]
induction of apoptosis / cell death in BT549 (in words) [5]: much slower apoptosis

Molecule: DEVD-FMK
block of 1541-induced apoptosis (in words) [12]: completely blocked apoptosis

time to full activation of the zymogen ([1]; 1 nM granzyme B, procaspase-3 100 nM): ≤ 90 min
activation of procaspase-7 (in words) [3]: robustly activated and fully processed
cleavage of C163A procaspase-3 after 30 minutes [13]: ~ 10%
cleavage of C163A procaspase-3 after 60 minutes [13]: 20%
Molecule: granzyme B: a natural proteolytic activator of procaspase-3
activation of S198A, T199A and S205A procaspase-3 (in words) [14]: efficiently activated; also recorded: wild type activity
activation of procaspase-6 by granzyme B (in words) [15]: resistant

B1: FasL: a specific inducer of the extrinsic pathway (protein, UniProt P48023 130-281, looked up)
Tumor necrosis factor ligand …: QIGHPSPPPEKKELRKVAHLTGKSNSRSMPLEWEDTYGIVLLSGVKYKKGGLVINETGLYFVYSKVYFRGQSCNNLPLSHKVYMRNSKYPQDLVMMEGKMMSYCTTGQMWARSSYLGAVFNLTSADHLYVNVSELSLVNFEESQTFFGLYKL
apoptosis in wild type Jurkat cells (in words) [8]: active
apoptosis in caspase-8 deficient Jurkat cells (in words) [9]: not in caspase-8 deficient cells
